The record followed here is ChEMBL document CHEMBL2150871, “Design, synthesis and biological evaluation of new peptide-based ureas and thioureas as potential antagonists of the thrombin receptor PAR1” (Eur J Med Chem, 2012).

The experiment concerns the target T1, Proteinase-activated receptor 1 (Homo sapiens) (UniProt P25116).
T1 sequence (whole entry): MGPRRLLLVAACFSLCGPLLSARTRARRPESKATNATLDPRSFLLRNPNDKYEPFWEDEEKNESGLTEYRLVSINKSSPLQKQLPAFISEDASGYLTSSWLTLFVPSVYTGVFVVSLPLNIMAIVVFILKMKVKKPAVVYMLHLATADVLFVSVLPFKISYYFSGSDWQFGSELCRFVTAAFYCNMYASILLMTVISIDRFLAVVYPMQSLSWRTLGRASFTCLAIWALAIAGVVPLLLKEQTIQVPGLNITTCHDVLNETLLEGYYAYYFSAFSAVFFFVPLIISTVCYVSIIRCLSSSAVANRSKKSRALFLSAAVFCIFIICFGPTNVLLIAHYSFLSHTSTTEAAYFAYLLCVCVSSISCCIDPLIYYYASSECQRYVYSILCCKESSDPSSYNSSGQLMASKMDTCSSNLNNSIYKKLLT
Put plainly: Antagonist activity at PAR1 in human platelets assessed as inhibition of SFLLRN-induced aggregation at 10 uM after 5 mins relative to vehicle-treated control. It counts as functional. In short, it runs like this: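 Human donors who had taken no platelet-altering drugs for two weeks gave venous blood into 3.2% buffered citrate. Spun at 250×g for 7 min to give PRP, then 900×g for 10 min to give PPP, which served as optical reference and diluent. Diluted PRP was preincubated 5 min at 37 °C with compound or DMSO vehicle, then challenged with SFLLRN. Maximal optical aggregation at 5 min was compared with SFLLRN/vehicle to give % inhibition.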

Regarding `NCC[C@H](NC(=O)[C@H](Cc1ccc(F)c(F)c1)NC(=O)Nc1ccc2c(CN3CCCC3)nn(Cc3c(Cl)cccc3Cl)c2c1)C(=O)NCc1ccccc1`, the inhibition was 98%.

In general, inhibition refers to the change of the read-out against control, counted positive when it falls.
